From ChEMBL document CHEMBL2016503, “Design and synthesis of 4-O-methylhonokiol analogs as inhibitors of cyclooxygenase-2 (COX-2) and PGF₁ production” (Bioorg Med Chem, 2012)
pIC50: −log10 of the molar value.

Assays:
[1] = test system: RAW264.7; test: Inhibition of LPS-induced NO production in mouse RAW264.7 cells after 24 hrs by Griess assay; type: functional, cell-based; conditions: RAW264.7, 24 h
Summary of the method: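 RAW264.7 macrophages were grown in DMEM with heat-inactivated 10% FBS, penicillin and streptomycin at 37 °C under 5% CO₂. Cells were stimulated with LPS for 24 h with or without compound. Culture medium was mixed with an equal volume of 0.05% sulfanilamide and 0.05% N-(1-naphthyl)ethylenediamine, and absorbance was read at 540 nm. Nitrite was quantified against a sodium nitrite standard curve.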

[2] = test system: RAW264.7; test: Cytotoxicity against mouse RAW264.7 cells assessed as cell viability by propidium iodide staining based FACS-flow cytometry
Summary of the method: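 RAW264.7 macrophages were grown in DMEM with heat-inactivated 10% FBS, penicillin and streptomycin at 37 °C under 5% CO₂. Viability was assessed by propidium iodide nuclear staining at 1 µg/ml, followed by flow cytometry. PI-stained cells were counted as dead.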

[3] = biological target: T1, Prostaglandin G/H synthase 2 (Homo sapiens) (UniProt P35354); conditions: at 100 nM;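 further: recombinant enzyme with arachidonic acid substrate, compound preincubated 10 min before substrate, product read by EIA after 2 min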
T1 sequence (whole entry): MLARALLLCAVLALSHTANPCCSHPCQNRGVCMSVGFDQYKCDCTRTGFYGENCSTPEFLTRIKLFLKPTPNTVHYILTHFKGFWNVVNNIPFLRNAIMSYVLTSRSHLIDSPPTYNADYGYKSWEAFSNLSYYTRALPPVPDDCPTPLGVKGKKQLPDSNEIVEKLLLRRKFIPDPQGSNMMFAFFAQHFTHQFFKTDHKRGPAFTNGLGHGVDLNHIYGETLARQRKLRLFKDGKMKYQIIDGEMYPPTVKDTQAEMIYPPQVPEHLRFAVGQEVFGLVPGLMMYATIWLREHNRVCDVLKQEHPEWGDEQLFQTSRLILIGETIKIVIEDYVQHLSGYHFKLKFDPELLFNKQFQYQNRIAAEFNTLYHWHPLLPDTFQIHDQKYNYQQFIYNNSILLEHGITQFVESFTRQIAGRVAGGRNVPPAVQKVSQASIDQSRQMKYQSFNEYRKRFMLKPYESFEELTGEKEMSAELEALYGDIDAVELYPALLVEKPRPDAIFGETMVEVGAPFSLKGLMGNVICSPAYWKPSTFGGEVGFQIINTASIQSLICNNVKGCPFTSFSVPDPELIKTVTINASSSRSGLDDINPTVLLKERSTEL

SMILES	pIC50 [1]	pIC50 [2]	inhibition [3]
C=CCc1cc(Cl)c(O)c(-c2ccc(OC)c(CC=C)c2)c1	4.40	4.09	
C=CCc1ccc(OCC=C(C)C)c(-c2ccc(OC)c(CC=C)c2)c1	< 4.00	< 4.00	44%
CCCc1cc(-c2cc(Br)ccc2O)no1	4.20	4.20	35%
C=CCc1ccc(OC)c(-c2ccc(OC)c(CC=C)c2)c1	4.40	< 4.00	46%
CCCc1ccc(O)c(-c2cn(CC3CCC3)nn2)c1	4.48	< 4.30	33%
C=CCc1cc(Br)c(O)c(-c2ccc(OC)c(CC=C)c2)c1	4.55	4.48	52%
C=CCc1ccc(O)c(-c2cc(CO)on2)c1	4.44	< 4.30	38%
COc1ccc(-c2cc(CC3CO3)ccc2O)cc1CC1CO1 (configuration not stated)	4.62	4.19	58%
CCCc1ccc(O)c(-c2ccc(OC)c(CCC)c2)c1	4.96	4.89	46%
C=CCc1ccc(O)c(-c2cc(CCC)on2)c1	4.21	4.09	39%
C=CCc1ccc(OC(=O)N(C)Cc2ccccc2)c(-c2ccc(OC)c(CC=C)c2)c1	4.48	4.36	63%
COc1ccc(-c2cc(CC=C(C)C)ccc2O)cc1CC=C(C)C	4.89	4.82	41%
C=CCn1cc(-c2cc(CCC)ccc2O)nn1	< 4.30	< 4.30	22%
C=CCNC(=O)Oc1ccc(CC=C)cc1-c1ccc(OC)c(CC=C)c1	< 4.00	< 4.00	48%
Cc1ccc(-c2cc(C(F)(F)F)nn2-c2ccc(S(N)(=O)=O)cc2)cc1 [CELECOXIB]	4.92	4.95	
C=CCc1ccc(OC(=O)NCc2ccccc2)c(-c2ccc(OC)c(CC=C)c2)c1	< 4.00	< 4.00	65%
C=CCc1ccc(OC(C)=O)c(-c2ccc(OC)c(CC=C)c2)c1	4.62	4.54	39%
C=CCc1ccc(O)c(-c2ccc(OC)c(CC=C)c2)c1 [METHYLHONOKIOL]	4.74	4.57	57%
C=CCc1ccc(OC(C)C)c(-c2ccc(OC)c(CC=C)c2)c1	4.11	< 4.00	23%
C=CCc1ccc(O)c(-c2ccc(OC)c(CCCO)c2)c1	4.39	4.28	
